aSyn UTR inh: MLPCN primary screen, SNCA 5' untranslated region. alpha-synuclein 5'UTR reporter, inhibitor activity. inhibition, % (tested at 7.5 µM). 300,000 compounds, 0.82% hits; in the data active means inhibition above about 60%; inconclusive means no clear call, values can overlap the other calls;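 further: H4 neuroglioblastoma cells stably carrying SNCA 5'UTR luciferase fusion; 0% = DMSO wells and 100% = positive control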
LMP1 NFkB inh: reduces LMP1-driven NF-kappaB luciferase signal | AID 504558 | inhibition, % at 12.5 µM | 350,000 compounds, 0.69% hits | LMP1-induced NF-kappaB luciferase reporter cells, luminescence; in the data active means inhibition above about 41%; inconclusive means no clear call, values can overlap the other calls;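 further: 0% = neutral control wells and 100% = reference inhibitor control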
PAX8 reporter: PAX8 transcriptional activity inhibition; AID 652154; 360,000 compounds, 1.2% hits; RMG-I TPO-luciferase reporter, SteadyGlo, 24 h; inhibition, % at 12.6 µM;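 active means mean replicate inhibition at least 60% with every replicate also reaching 60%; inconclusive means only one of the two criteria is met; inactive means mean below 60% and not all replicates reaching 60%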;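 further: luciferase light reporting Pax8 driven TPO promoter activity; plate controls were median of neutral control wells for no effect and mitoxantrone controls for full effect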
EWS-Fli inh: EWS/Fli transcriptional activity inhibition; inhibition, % at 12.6 µM; A673 NR0B1-luciferase reporter, viability-normalised; 350,000 compounds, 0.67% hits; AID 651661;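 active means mean inhibition of at least 50% after viability correction, with every replicate also passing that limit; inconclusive means mean reaches 50% but only one of two replicates passes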;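 further: firefly luciferase signal divided by Alamar Blue viability fluorescence both relative to DMSO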
Shn3 3UTR inh: Schnurri-3 reporter inhibition in Clone20 osteoblasts; Clone20 osteoblast Shn3 3'UTR firefly luciferase, 24 h; inhibition, % at 12.5 µM; 360,000 compounds, 0.52% hits; AID 588674;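 active means mean inhibition of at least 75% with every replicate also reaching 75%; inconclusive means mean inhibition at least 75% but some replicate below; inactive means mean inhibition below 75%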;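 further: 0% = median of neutral control wells and 100% = pilot-screen positive control compound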
FN deposit inh: fibronectin deposition inhibition; AH1F fibroblasts, Alexa488-fibronectin deposition fluorescence, overnight; inhibition, % at 12.6 µM; 350,000 compounds, 0.086% hits;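 active means mean inhibition across replicates of 30% or more, regardless of how many single replicates reach that level; inconclusive means mean under 30% yet at least half of replicates reach 30%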;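 further: positive control wells lacked labelled fibronectin entirely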
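Material: AH1F fibroblasts assembling fluorescent fibronectin matrix; amount: 10000 AH1F cells/well; medium: DMEM, 2% serum; reagent: Alexa488-fibronectin, 24 nM final in well; dosing: single compound dose, delivered by pin transfer; incubation: 1 h adhesion, overnight exposure; detection: fluorescence after three HBSS washes, excitation 485 nm, emission 525 nm; measure: fibronectin deposition inhibition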
Starred values were filed as active, the others as inactive; ? = inconclusive; . = no result shown; ! = repeats disagree. In the library only some 2.1% were active in any assay of this set; here they are far more common.

SMILES | aSyn UTR inh | LMP1 NFkB inh | PAX8 reporter | EWS-Fli inh | Shn3 3UTR inh | FN deposit inh
CO[C@H]1CN(C)C(=O)c2cc(NS(C)(=O)=O)ccc2OC[C@@H](C)N(CC2CCCCC2)C[C@H]1C | . | . | . | -1 | . | 3
N#Cc1cc2cc3c(cc2nc1SCC(=O)N1CCOCC1)OCCO3 | 110* | 37 | -199 | 57* | 13 | -4
COc1ccc(S(=O)(=O)Nc2ccc3c(c2)C(=O)N([C@H](C)CO)C[C@@H](C)[C@H](CN(C)Cc2ccc(C(F)(F)F)cc2)OCCCC[C@H](C)O3)cc1 | . | . | 26 | 32 | . | .
COc1cccc(C#Cc2ccc([C@H]3[C@H]4CN(C(=O)Cc5cccnc5)CC(=O)N4[C@H]3CO)cc2)c1 | . | . | . | 5 | . | -7
CC(C)Cn1c(C(C)C)nc([N+](=O)[O-])c1S(=O)(=O)c1ccc(F)cc1 | -36 | -18 | 60 | . | 19 | -9
COc1ccc(C(=O)Nc2ccc(C(=O)Nc3cccnc3)cc2)cc1 | 3 | 3 | -4 | 0 | -11 | 7
Cc1cccc(C(=O)Oc2ccc(/C=N/NC(=O)c3ccccc3O)cc2)c1 | -135 | -10 | 104* | -6 | -28 | 2
COc1cccc(/C=C2\SC(=S)N(CCC(=O)Nc3ccc(O)cc3)C2=O)c1 | -41 | -1 | -22 | -24 | -28 | -11
C=CCn1c(SCc2ccc3nonc3c2)nnc1-c1cccs1 | 29 | 71* | 16 | . | 23 | 2
CC(=O)Nc1cccc(-c2ccnc3c2CC(C(=O)NCc2cccs2)O3)c1 (stereo unspecified) | . | . | 14 | 72* | 9 | 2
Cc1ccc(-c2ccc(C3[C@@H]4CN(S(=O)(=O)c5ccc(C)cc5)C[C@H]3N4)cc2)cc1 (stereo partly specified) | . | . | 73* | 8 | . | -3
CO[C@@H]1CN(C)C(=O)c2ccc(NC(=O)c3ccc(-c4ccccc4)cc3)cc2OC[C@@H](C)NC[C@H]1C | . | . | 68* | 42 | . | 40*
CC(=O)N1[C@@H]2Cn3c(ccc(-c4ccccc4)c3=O)[C@H]1[C@@H](C(=O)N1CCN(C)CC1)[C@@H]2CO | . | . | 3 | -7 | . | .
COc1ccc(CNC(=O)C(c2ccco2)N(Cc2ccccc2)C(=O)Cc2cccs2)cc1 (stereo unspecified) | 6 | 3 | 22 | . | 8 | -7
Cc1ccc(S(=O)(=O)N(C)C[C@@H]2OCCCC[C@H](C)Oc3ccc(NC(=O)Nc4ccc(F)cc4)cc3C(=O)N([C@H](C)CO)C[C@@H]2C)cc1 | . | . | 61* | 10 | . | 13
Nc1nc(Cl)cc(N2CCC(c3cc(-c4ccc(Cl)cc4)n[nH]3)CC2)n1 | 43 | -8 | . | 11 | 81* | .
CCOC(=O)c1cn2nc(N3CCCC3)ccc2n1 | 48 | 53* | 29 | -51 | 25 | 4
Cc1cc(NC(=O)c2cncc(Br)c2)ccc1NC(=O)c1cc2ccccc2o1 | 78* | 5 | -1 | . | 69 | .
O=C(Nc1cccc(F)c1)N[C@H]1CC[C@@H](CCNS(=O)(=O)c2cccc(Cl)c2)O[C@@H]1CO | . | . | -22 | 27 | . | .
CCCNC(=O)Nc1ccc2c(c1)C(=O)N(C)C[C@H](OC)[C@H](C)CN(Cc1cncnc1)[C@@H](C)CO2 | . | . | . | -1 | . | -4
Cc1ccc(-c2nnc(N3CCC(C)CC3)c3ccccc23)cc1C | 8 | 7 | 35 | 21 | 91* | -13
Cc1ccc(S(=O)(=O)Nc2ccc3c(c2)C(=O)N([C@@H](C)CO)C[C@H](C)[C@@H](CN(C)C(=O)C2CCCCC2)OCCCC[C@@H](C)O3)cc1 | . | . | 41 | 12 | . | 5
O=c1cc(-c2ccc(O)c(O)c2)oc2ccc3ccccc3c12 | . | 52* | -20 | 62* | 78 | .
COc1ccc(N2CCN(C(=O)c3ccccc3)CC2)c([N+](=O)[O-])c1 | 15 | -7 | 14 | 0 | -5 | -1
Cc1ccc(S(=O)(=O)N(C)C[C@H]2OCCCC[C@@H](C)Oc3ccc(NC(=O)CCC(F)(F)F)cc3C(=O)N([C@H](C)CO)C[C@H]2C)cc1 | . | . | 0 | -4 | . | -6
SMILES | aSyn UTR inh | LMP1 NFkB inh | PAX8 reporter | EWS-Fli inh | Shn3 3UTR inh | FN deposit inh
Cc1ccc(S(=O)(=O)Nc2ccc3c(c2)CC(=O)N([C@H](C)CO)C[C@@H](C)[C@H](CN(C)C(=O)Nc2cccc4ccccc24)O3)cc1 | . | . | 7 | 2 | . | .
C[C@@H]1CN([C@H](C)CO)C(=O)c2cc(C#CCN(C)C)cnc2O[C@H]1CN(C)Cc1ccccn1 | . | . | . | -6 | . | 4
CNC(=O)C[C@H]1CC[C@@H]2[C@H](COc3ccc(NC(=O)C4CC4)cc3C(=O)N2C)O1 | . | . | -25 | -4 | . | 3
COc1ccc(-c2ccc3c(n2)CCCN3S(=O)(=O)c2ccc(F)cc2)cc1 | . | . | -16 | 0 | . | 0
CC(C)(C)c1ccccc1NC(=O)c1ccc2c(c1)SC1=NS(=O)(=O)CCN12 | 14 | 5 | 16 | 6 | 9 | 0
CNC[C@@H]1Oc2c(NS(C)(=O)=O)cccc2C(=O)N(C)C[C@H]1C | . | . | . | . | . | 1
C[C@H](NC(=O)C[C@@H]1C=C[C@H](NC(=O)c2cccnc2)[C@@H](CO)O1)c1ccccc1 | . | . | -10 | -4 | . | -7
Cc1ccccc1NC(=S)N=Nc1c(O)n(C)c2ccc(S(=O)(=O)N3CCOCC3)cc12 | 78* | 23 | 45 | . | 45 | 0
O=c1c2cnn(-c3ccccc3)c2nc(-c2cccs2)n1-c1cccc(Cl)c1 | -63 | 10 | -3 | . | 31 | -11
CCCCn1c2c(c(=N)c3ccccc31)CCC2 | 17 | 3 | 33 | 20 | . | 0
CCSc1nnc2ccc(-c3ccc(OC)c(OC)c3)nn12 | 62* | 0 | -24 | -8 | -3 | -13
Cc1cccc(Nc2nc(N)c([N+](=O)[O-])c(N3CC(C)CC(C)C3)n2)c1 (stereo unspecified) | 28 | 1 | 71* | 28 | 10 | -3
CCOc1ccccc1NC(=O)c1nc(S(=O)(=O)Cc2ccccc2)ncc1Cl | 51 | -30 | 134* | ? | 96* | 3
COc1cccc(-c2ccc3c(c2)[C@@H]2[C@@H](CCN2S(=O)(=O)c2ccccc2C)[C@H](CO)N3C)c1 | . | . | 82* | 5 | . | 1
O=C(CCS(=O)(=O)c1ccc(Cl)cc1)Nc1nc(-c2ccncc2)cs1 | -29 | 0 | 96* | . | 35 | 16
NC(=S)N=Nc1c(O)n(Cc2ccccc2)c2ccccc12 | 24 | 2 | 35 | 38 | -35 | -1
CN(C)C(=O)c1cccc(-c2ccc3c(c2)[C@@H]2[C@@H](CCN2S(=O)(=O)c2ccccc2)[C@@H](CO)N3)c1 | . | . | 10 | 8 | . | 15
C[C@@H]1CCCCO[C@H](CN(C)Cc2ccc(C(F)(F)F)cc2)[C@@H](C)CN([C@H](C)CO)C(=O)c2cc(NS(=O)(=O)c3ccc(Cl)cc3)ccc2O1 | . | . | -14 | 2 | . | -17

High-throughput results: PubChem BioAssay, Broad Institute
